# Assays:
# [1] = test system: Bcl-XL and Bid; assay: Ni/NTA pull-down of purified His6-tagged control proteins; conditions: purified protein, 20 μM compound
# Method in brief: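 Purified His6-Bcl-XL or His6-Bid (≈0.4 ug) was pre-incubated 60 min with 20 μM test compound, with DMSO as control. Ni-NTA agarose beads were added and incubated overnight at 4°C. Pulled-down protein was immunoblotted with anti-His antibody. Bands were quantified relative to the DMSO control.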
# [2] = target: NOD2 (Homo sapiens, UniProt Q9HC29); assay: Subcellular fractionation of MCF-7 cells stably expressing epitope-tagged NOD2; format: cell-based; conditions: MCF-7 cells expressing NOD2
# [3] = test system: TLR1, 2, 4, 5, 6 and 8; assay: THP.1 macrophage NF-κB/AP-1-inducible SEAP reporter, TLR agonists; format: cell-based, Human; conditions: 5 μM compound, 24 h, PMA-differentiated THP.1
# Method in brief: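 PMA-differentiated THP.1 cells carrying NF-κB-driven SEAP were cultured ± 5 μM test compound with TLR inducers: 0.5 μg/ml Pam3CSK4, heat-killed Listeria monocytogenes (HKLM), 1 μg/ml FSL-1, 0.5 μg/ml LPS, 0.5 μg/ml flagellin or 1 μg/ml ssRNA40. Supernatant SEAP was measured after 24 h, as % of inducer alone. Mean ± SEM, n=2.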
# [4] = test system: NOD1 signaling; assay: Gene transfection experiments in HEK 293T-NF-κB-luciferase cells; format: cell-based
# Method in brief: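 HEK293T NF-κB-luciferase cells were transfected with NOD1, RIP2, XIAP or GFP plasmids in various combinations. After 24 h, cells were cultured ± 3.5 μg/ml γ-tri-DAP, ± 10 μM test compound, or both, for 24 h. Luciferase was normalised to GFP-transfected cells (100%). Mean ± SD, n=4.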
# [5] = test system: IκBα; assay: γ-tri-DAP-induced expression of NF-κB target gene IκBα; format: cell-based
# [6] = test system: RIG-I/MDA-5, IRF3; assay: HEK293T ISRE-driven luciferase reporter, other interferon response stimuli; format: cell-based; conditions: 5 μM compound; poly(I:C), poly(dA:dT), Sendai virus
# Method in brief: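 HEK293T cells stably expressing an ISRE-driven luciferase reporter were cultured ± 5 μM test compound with 1 μg/ml poly(I:C) (LyoVec lipid transfection), 1 μg/ml poly(dA:dT) (LyoVec) or Sendai virus. Luciferase was measured after 24 h. Mean ± SD, n=4.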
# [7] = test system: non-canonical NF-κB activation induced by BAFF; assay: 697 pre-B leukemia cells NF-κB-luciferase reporter, BAFF; format: cell-based; conditions: 697 cells, 10 μM compound, 100 ng/ml BAFF, 24h
# Method in brief: (§1)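 697 cells stably carrying an NF-κB-luciferase reporter were cultured with or without 10 μM test compound plus inducer: 100 ng/ml BAFF or 5 μM ODN2006 as TLR9 ligand. Luciferase activity was read 24 h later. Mean ± SD, n=3.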
# [8] = test system: NF-κB, MAPK and Akt signalings; assay: γ-tri-DAP-dependent signaling; format: cell-based
# [9] = Cell viability under diverse cell treatments; format: cell-based
# [10] = target: T1, TLR9 (Homo sapiens, UniProt Q9NR96); assay: 697 pre-B leukemia cells NF-κB-luciferase reporter, CpG DNA; format: cell-based; conditions: 697 cells, 10 μM compound, 5 μM ODN2006, 24h
# T1 sequence (Q9NR96 26-1032): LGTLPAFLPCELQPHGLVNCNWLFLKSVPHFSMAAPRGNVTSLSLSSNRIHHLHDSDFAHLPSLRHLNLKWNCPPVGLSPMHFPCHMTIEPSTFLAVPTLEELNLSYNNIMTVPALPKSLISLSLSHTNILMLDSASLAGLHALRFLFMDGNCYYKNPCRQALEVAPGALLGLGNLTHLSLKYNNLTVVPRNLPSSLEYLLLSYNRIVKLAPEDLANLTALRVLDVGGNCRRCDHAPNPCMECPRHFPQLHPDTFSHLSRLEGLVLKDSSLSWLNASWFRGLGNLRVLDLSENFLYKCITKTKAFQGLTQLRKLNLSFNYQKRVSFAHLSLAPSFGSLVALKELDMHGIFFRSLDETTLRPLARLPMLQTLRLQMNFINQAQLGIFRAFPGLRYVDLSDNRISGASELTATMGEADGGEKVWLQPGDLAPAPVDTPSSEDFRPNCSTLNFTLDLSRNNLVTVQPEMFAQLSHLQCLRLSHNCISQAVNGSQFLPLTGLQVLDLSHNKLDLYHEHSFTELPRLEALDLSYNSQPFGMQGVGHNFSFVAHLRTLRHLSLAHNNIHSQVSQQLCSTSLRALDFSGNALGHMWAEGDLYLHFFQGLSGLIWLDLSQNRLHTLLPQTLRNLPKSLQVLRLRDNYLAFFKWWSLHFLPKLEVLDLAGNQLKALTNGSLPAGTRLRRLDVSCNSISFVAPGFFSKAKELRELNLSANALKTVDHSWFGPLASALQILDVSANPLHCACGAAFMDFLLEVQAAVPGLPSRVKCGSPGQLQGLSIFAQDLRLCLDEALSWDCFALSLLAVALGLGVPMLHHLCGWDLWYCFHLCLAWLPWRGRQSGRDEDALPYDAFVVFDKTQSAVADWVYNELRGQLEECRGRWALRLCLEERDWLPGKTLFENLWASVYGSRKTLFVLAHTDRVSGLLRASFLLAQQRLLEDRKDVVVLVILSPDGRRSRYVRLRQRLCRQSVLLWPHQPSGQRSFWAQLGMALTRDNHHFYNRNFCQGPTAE
# Method in brief: as §1
# [11] = test system: inflammasomes; assay: IL-1β secretion induced by inflammasome activators; format: cell-based; conditions: 5 μM compound; MSU, poly(dA:dT), LPS plus ATP, S. typhimurium
# Method in brief: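 RAW264.7 macrophages were treated with 5 μM test compound, with LPS pre-treatment to induce pro-IL-1β synthesis. Supernatants were taken at 2 h (Salmonella) or 4 h (others). IL-1β by ELISA. Mean ± SD, n=3.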
# Chain of NOD2 (Q9HC29 whole entry): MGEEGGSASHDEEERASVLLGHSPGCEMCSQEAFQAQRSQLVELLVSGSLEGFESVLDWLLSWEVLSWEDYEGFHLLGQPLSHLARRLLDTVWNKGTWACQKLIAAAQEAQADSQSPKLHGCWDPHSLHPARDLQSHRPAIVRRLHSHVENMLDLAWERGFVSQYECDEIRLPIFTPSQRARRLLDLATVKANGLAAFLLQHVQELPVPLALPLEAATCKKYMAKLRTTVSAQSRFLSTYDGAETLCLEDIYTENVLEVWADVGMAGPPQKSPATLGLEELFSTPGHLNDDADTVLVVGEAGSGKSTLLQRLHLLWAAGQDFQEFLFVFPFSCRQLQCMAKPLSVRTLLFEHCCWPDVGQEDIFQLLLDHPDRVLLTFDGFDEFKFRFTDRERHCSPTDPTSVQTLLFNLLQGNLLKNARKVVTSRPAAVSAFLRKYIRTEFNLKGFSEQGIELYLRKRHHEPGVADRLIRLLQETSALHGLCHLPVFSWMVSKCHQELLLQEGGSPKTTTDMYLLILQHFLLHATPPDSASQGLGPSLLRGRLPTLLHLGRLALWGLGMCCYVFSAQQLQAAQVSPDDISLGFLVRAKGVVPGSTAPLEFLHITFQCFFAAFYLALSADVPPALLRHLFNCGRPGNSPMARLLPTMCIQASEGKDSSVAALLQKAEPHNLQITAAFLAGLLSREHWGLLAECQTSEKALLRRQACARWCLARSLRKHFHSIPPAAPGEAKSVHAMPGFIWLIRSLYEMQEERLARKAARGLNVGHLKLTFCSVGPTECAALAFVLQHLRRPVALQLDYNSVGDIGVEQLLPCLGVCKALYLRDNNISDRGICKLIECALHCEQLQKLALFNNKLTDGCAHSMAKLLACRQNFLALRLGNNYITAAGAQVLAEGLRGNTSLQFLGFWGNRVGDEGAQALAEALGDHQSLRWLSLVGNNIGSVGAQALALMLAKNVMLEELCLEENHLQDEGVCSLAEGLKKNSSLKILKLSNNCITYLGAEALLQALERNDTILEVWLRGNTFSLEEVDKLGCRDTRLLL
structure (smiles),measurement,setting,value
Cc1ccc(S(=O)(=O)n2c(N)nc3ccccc32)cc1 [CID-1088438],binding of His6-tagged control proteins Bcl-XL and Bid to Ni/NTA,[1],without affecting
same,NOD2 compartmentalization,[2],No changes
same,NF-κB-inducible SEAP activity induced by TLR agonists,[3],No inhibitory effects
same,"site of action in NOD1 signaling (NOD1, RIP2, XIAP transfection)","[4]; 10 μM compound, 24 hrs",targets NOD1 signaling upstream of RIP2
same,"impact in cells over-expressing IKKγ/NEMO, MYD88, FLIP, CARD6, APAF1 or NLRC4",[4]; data not shown,No significant impact
same,γ-tri-DAP-induced expression of IκBα at the mRNA level,[5],inhibited
same,ISRE-driven reporter gene activity induced by other interferon response stimuli,[6],no inhibition
same,non-canonical NF-κB activation induced by BAFF,[7],not inhibited
same,Akt survival pathway,[8],without affecting
same,γ-tri-DAP-dependent activation of MAPK (p38 phosphorylation),[8],inhibits
same,γ-tri-DAP-dependent activation of NF-κB (IκBα phosphorylation and degradation),[8],inhibits
same,Cell viability,[9],not affected
same,NF-κB activity induced by TLR9 ligand CpG DNA,[10],did not inhibit
same,IL-1β secretion induced by various inflammasome activators,[11],did not inhibit

# From publication PMC3152441 (Chemistry & biology, 2011)
